Measurements: ChEMBL document CHEMBL4406834, “Phenylthiazoles with nitrogenous side chain: An approach to overcome molecular obesity” (Eur J Med Chem, 2019)
Converted amounts (≈) assume the structure as drawn.

Tests used:
Staphylococcus aureus [1] = test: Antibacterial activity against methicillin-resistant Staphylococcus aureus NRS384 USA300 after 18 to 20 hrs by broth microdilution assay; type: functional
Outline: (§1)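 Broth microdilution per CLSI. Strains grown aerobically overnight on tryptone soy agar at 37 °C, adjusted to 0.5 McFarland, then diluted in cation-adjusted Mueller-Hinton broth to about 5 × 10^5 CFU/mL. Compounds (10 mg/mL DMSO stocks) serially diluted. Incubated aerobically at 37 °C for 18-20 h. MIC is the lowest concentration with no visible growth.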

[2] = Aqueous solubility of the compound in phosphate buffered saline assessed as concentration that produces no precipitate measured as OD at 540 nm; type: physicochemical
Acinetobacter baumannii [3] = test: Antibacterial activity against Acinetobacter baumannii ATCC 19606; type: functional; settings: ATCC 19606 = CIP 70.34 = JCM 6841
Escherichia coli [4] = test: Antibacterial activity against Escherichia coli BW25113; type: functional
Escherichia coli [5] = test: Antibacterial activity against TolC-deficient Escherichia coli JW55031; type: functional
Escherichia coli [6] = test: Antibacterial activity against Escherichia coli ATCC 25922; type: functional
Klebsiella pneumoniae [7] = test: Antibacterial activity against Klebsiella pneumoniae BAA-1706; type: functional
Pseudomonas aeruginosa [8] = test: Antibacterial activity against Pseudomonas aeruginosa ATCC 27853; type: functional
Pseudomonas aeruginosa [9] = test: Antibacterial activity against Pseudomonas aeruginosa ATCC 15442; type: functional
Acinetobacter baumannii [10] = test: Bactericidal activity against Acinetobacter baumannii ATCC 19606; type: functional; settings: ATCC 19606 = CIP 70.34 = JCM 6841
Escherichia coli [11] = test: Bactericidal activity against Escherichia coli BW25113; type: functional
Escherichia coli [12] = test: Bactericidal activity against TolC-deficient Escherichia coli JW55031; type: functional
Escherichia coli [13] = test: Bactericidal activity against Escherichia coli ATCC 25922; type: functional
Klebsiella pneumoniae [14] = test: Bactericidal activity against Klebsiella pneumoniae BAA-1706; type: functional
Pseudomonas aeruginosa [15] = test: Bactericidal activity against Pseudomonas aeruginosa ATCC 27853; type: functional
Pseudomonas aeruginosa [16] = test: Bactericidal activity against Pseudomonas aeruginosa ATCC 15442; type: functional
Streptococcus pneumoniae [17] = test: Bactericidal activity against methicillin-resistant Streptococcus pneumoniae ATCC 700677 incubated for 18 to 20 hrs followed by replating on tryptic soy agar plate and further incubated for 18 to 24 hrs by CLSI-based broth microdilution assay; type: functional
Outline: (§2)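 MBC: after the broth microdilution MIC (CAMHB, ~5 × 10^5 CFU/mL, 37 °C, 18-20 h), 4 µL from wells without growth plated onto tryptic soy agar. Plates incubated 37 °C for 18-20 h. MBC is the lowest concentration giving 99.9% reduction in growth.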

Streptococcus pneumoniae [18] = test: Bactericidal activity against cephalosporin-resistant Streptococcus pneumoniae ATCC 51916 incubated for 18 to 20 hrs followed by replating on tryptic soy agar plate and further incubated for 18 to 24 hrs by CLSI-based broth microdilution assay; type: functional; outline: as §2
Listeria monocytogenes [19] = test: Bactericidal activity against Listeria monocytogenes ATCC 19111 incubated for 18 to 20 hrs followed by replating on tryptic soy agar plate and further incubated for 18 to 24 hrs by CLSI-based broth microdilution assay; type: functional
Enterococcus faecium [20] = test: Bactericidal activity against vancomycin-resistant Enterococcus faecium ATCC 700221 incubated for 18 to 20 hrs followed by replating on tryptic soy agar plate and further incubated for 18 to 24 hrs by CLSI-based broth microdilution assay; type: functional; outline: as §2
Enterococcus faecalis = test: Bactericidal activity against vancomycin-resistant Enterococcus faecalis ATCC 51299 incubated for 18 to 20 hrs followed by replating on tryptic soy agar plate and further incubated for 18 to 24 hrs by CLSI-based broth microdilution assay; type: functional; outline: as §2
[21] = tested on: Staphylococcus epidermidis; test: Bactericidal activity against methicillin-resistant Staphylococcus epidermidis NRS101 incubated for 18 to 20 hrs followed by replating on tryptic soy agar plate and further incubated for 18 to 24 hrs by CLSI-based broth microdilution assay; type: functional
Listeria monocytogenes [22] = test: Antibacterial activity against Listeria monocytogenes ATCC 19111 after 18 to 20 hrs by CLSI-based broth microdilution assay; type: functional
Enterococcus faecium [23] = test: Antibacterial activity against vancomycin-resistant Enterococcus faecium ATCC 700221 after 18 to 20 hrs by CLSI-based broth microdilution assay; type: functional; outline: as §1
[24] = tested on: Staphylococcus epidermidis; test: Antibacterial activity against methicillin-resistant Staphylococcus epidermidis NRS101 after 18 to 20 hrs by CLSI-based broth microdilution assay; type: functional; outline: as §1
Staphylococcus aureus [25] = test: Bactericidal activity against vancomycin-resistant Staphylococcus aureus 12 incubated for 18 to 20 hrs followed by replating on tryptic soy agar plate and further incubated for 18 to 24 hrs by CLSI-based broth microdilution assay; type: functional; outline: as §2
Staphylococcus aureus [26] = test: Bactericidal activity against vancomycin-resistant Staphylococcus aureus 10 incubated for 18 to 20 hrs followed by replating on tryptic soy agar plate and further incubated for 18 to 24 hrs by CLSI-based broth microdilution assay; type: functional; outline: as §2
Staphylococcus aureus [27] = test: Bactericidal activity against methicilline-resistant Staphylococcus aureus NRS386 USA700 incubated for 18 to 20 hrs followed by replating on tryptic soy agar plate and further incubated for 18 to 24 hrs by CLSI-based broth microdilution assay; type: functional; outline: as §2
Staphylococcus aureus [28] = test: Bactericidal activity against methicilline-resistant Staphylococcus aureus NRS385 USA500 incubated for 18 to 20 hrs followed by replating on tryptic soy agar plate and further incubated for 18 to 24 hrs by CLSI-based broth microdilution assay; type: functional; outline: as §2
Staphylococcus aureus [29] = test: Bactericidal activity against methicilline-resistant Staphylococcus aureus NRS384 USA300 incubated for 18 to 20 hrs followed by replating on tryptic soy agar plate and further incubated for 18 to 24 hrs by CLSI-based broth microdilution assay; type: functional; outline: as §2
Staphylococcus aureus [30] = test: Bactericidal activity against methicilline-resistant Staphylococcus aureus NRS123 USA400 incubated for 18 to 20 hrs followed by replating on tryptic soy agar plate and further incubated for 18 to 24 hrs by CLSI-based broth microdilution assay; type: functional; outline: as §2
Staphylococcus aureus [31] = test: Bactericidal activity against methicilline-resistant Staphylococcus aureus NRS-119 incubated for 18 to 20 hrs followed by replating on tryptic soy agar plate and further incubated for 18 to 24 hrs by CLSI-based broth microdilution assay; type: functional; outline: as §2
Staphylococcus aureus [32] = test: Bactericidal activity against methicilline-sensitive Staphylococcus aureus NRS-107 incubated for 18 to 20 hrs followed by replating on tryptic soy agar plate and further incubated for 18 to 24 hrs by CLSI-based broth microdilution assay; type: functional; outline: as §2
Staphylococcus aureus [33] = test: Bactericidal activity against methicilline-sensitive Staphylococcus aureus ATCC 6538 incubated for 18 to 20 hrs followed by replating on tryptic soy agar plate and further incubated for 18 to 24 hrs by CLSI-based broth microdilution assay; type: functional; outline: as §2
Staphylococcus aureus [34] = test: Bactericidal activity against Staphylococcus aureus ATCC BAA42 incubated for 18 to 20 hrs followed by replating on tryptic soy agar plate and further incubated for 18 to 24 hrs by CLSI-based broth microdilution assay; type: functional; outline: as §2
Staphylococcus aureus [35] = test: Antibacterial activity against vancomycin-resistant Staphylococcus aureus 12 after 18 to 20 hrs by CLSI-based broth microdilution assay; type: functional; outline: as §1
Staphylococcus aureus [36] = test: Antibacterial activity against vancomycin-resistant Staphylococcus aureus 10 after 18 to 20 hrs by CLSI-based broth microdilution assay; type: functional; outline: as §1
Staphylococcus aureus [37] = test: Antibacterial activity against methicilline-resistant Staphylococcus aureus NRS385 USA500 after 18 to 20 hrs by CLSI-based broth microdilution assay; type: functional; outline: as §1
Staphylococcus aureus [38] = test: Antibacterial activity against methicilline-resistant Staphylococcus aureus NRS386 USA700 after 18 to 20 hrs by CLSI-based broth microdilution assay; type: functional; outline: as §1
Staphylococcus aureus [39] = test: Antibacterial activity against methicilline-resistant Staphylococcus aureus NRS384 USA300 after 18 to 20 hrs by CLSI-based broth microdilution assay; type: functional; outline: as §1
Staphylococcus aureus [40] = test: Antibacterial activity against methicilline-resistant Staphylococcus aureus NRS123 USA400 after 18 to 20 hrs by CLSI-based broth microdilution assay; type: functional; outline: as §1
Staphylococcus aureus [41] = test: Antibacterial activity against methicilline-resistant Staphylococcus aureus NRS-119 after 18 to 20 hrs by CLSI-based broth microdilution assay; type: functional; outline: as §1
Staphylococcus aureus [42] = test: Antibacterial activity against methicilline-sensitive Staphylococcus aureus ATCC 6538 after 18 to 20 hrs by CLSI-based broth microdilution assay; type: functional; outline: as §1
Staphylococcus aureus [43] = test: Antibacterial activity against methicilline-sensitive Staphylococcus aureus NRS-107 after 18 to 20 hrs by CLSI-based broth microdilution assay; type: functional; outline: as §1
Staphylococcus aureus [44] = test: Antibacterial activity against Staphylococcus aureus ATCC BAA42 after 18 to 20 hrs by CLSI-based broth microdilution assay; type: functional; outline: as §1

C/C(=N\NC(=N)N)c1sc(-c2ccc(N3CCOCC3)cc2)nc1C
MIC (Staphylococcus aureus [1]): > 128 µg/mL

C/C(=N\NC(=N)N)c1sc(-c2ccc(N3CCC4CCCCC4C3)cc2)nc1C (centres undefined)
MIC (Staphylococcus aureus [1]): > 128 µg/mL

C/C(=N\NC(=N)N)c1sc(-c2ccc(N3CCN(C)CC3)cc2)nc1C
MIC (Staphylococcus aureus [1]): 64 µg/mL (≈ 172 µM)

C/C(=N\NC(=N)N)c1sc(-c2ccc(N3CCCCC3C)cc2)nc1C (centres undefined)
MIC (Staphylococcus aureus [1]): 8 µg/mL (≈ 21.6 µM)

C/C(=N\NC(=N)N)c1sc(-c2ccc(N3CCCC3)cc2)nc1C
MIC (Staphylococcus aureus [1]): 16 µg/mL (≈ 46.7 µM)

C/C(=N\NC(=N)N)c1sc(-c2ccc(N3CCSC3)cc2)nc1C
MIC (Staphylococcus aureus [1]): > 128 µg/mL

C/C(=N\NC(=N)N)c1sc(-c2ccc(N3CC(O)C3)cc2)nc1C
MIC (Staphylococcus aureus [1]): 64 µg/mL (≈ 186 µM)

C/C(=N\NC(=N)N)c1sc(-c2ccc(N3CCC(C)CC3)cc2)nc1C
MIC (Staphylococcus aureus [1]): 16 µg/mL (≈ 43.2 µM)

C/C(=N\NC(=N)N)c1sc(-c2ccc(C3CCCCC3)cc2)nc1C
solubility kinetic [2]: 2.7 µM (≈ 0.96 µg/mL)

GENTAMICIN
MIC (Acinetobacter baumannii [3]): 32 µg/mL | MIC (Escherichia coli [4]): < 0.5 µg/mL | MIC (Escherichia coli [5]): < 0.5 µg/mL | MIC (Escherichia coli [6]): 1 µg/mL | MIC (Klebsiella pneumoniae [7]): 4 µg/mL | MIC (Pseudomonas aeruginosa [8]): 2 µg/mL | MIC (Pseudomonas aeruginosa [9]): 2 µg/mL | MBC (Acinetobacter baumannii [10]): 32 µg/mL | MBC (Escherichia coli [11]): < 0.5 µg/mL | MBC (Escherichia coli [12]): < 0.5 µg/mL | MBC (Escherichia coli [13]): 1 µg/mL | MBC (Klebsiella pneumoniae [14]): 4 µg/mL | MBC (Pseudomonas aeruginosa [15]): 4 µg/mL | MBC (Pseudomonas aeruginosa [16]): 2 µg/mL

C/C(=N\NC(=N)N)c1sc(-c2ccc(N3CCCCCC3)cc2)nc1C
MIC (Staphylococcus aureus [1]): > 128 µg/mL

C/C(=N\NC(=N)N)c1sc(-c2ccc(N3CCC(Br)CC3)cc2)nc1C
MIC (Staphylococcus aureus [1]): 8 µg/mL (≈ 18.4 µM)

C/C(=N\NC(=N)N)c1sc(-c2ccc(N3CCSCC3)cc2)nc1C
MIC (Staphylococcus aureus [1]): 32 µg/mL (≈ 85.4 µM)

CC(=O)NC[C@H]1CN(c2ccc(N3CCOCC3)c(F)c2)C(=O)O1 [LINEZOLID]
MBC (Streptococcus pneumoniae [17]): 16 µg/mL (≈ 47.4 µM) | MBC (Streptococcus pneumoniae [18]): 32 µg/mL (≈ 94.9 µM) | MBC (Listeria monocytogenes [19]): 32 µg/mL (≈ 94.9 µM) | MBC (Enterococcus faecium [20]): 16 µg/mL (≈ 47.4 µM) | MBC (Enterococcus faecalis): 16 µg/mL (≈ 47.4 µM) | MBC [21]: 8 µg/mL (≈ 23.7 µM) | MIC (Listeria monocytogenes [22]): ≤ 0.5 µg/mL | MIC (Enterococcus faecium [23]): 1 µg/mL (≈ 2.96 µM) | MIC [24]: 0.5 µg/mL (≈ 1.48 µM) | MBC (Staphylococcus aureus [25]): 64 µg/mL (≈ 190 µM) | MBC (Staphylococcus aureus [26]): > 64 µg/mL | MBC (Staphylococcus aureus [27]): 16 µg/mL (≈ 47.4 µM) | MBC (Staphylococcus aureus [28]): 32 µg/mL (≈ 94.9 µM) | MBC (Staphylococcus aureus [29]): 32 µg/mL (≈ 94.9 µM) | MBC (Staphylococcus aureus [30]): 64 µg/mL (≈ 190 µM) | MBC (Staphylococcus aureus [31]): > 64 µg/mL | MBC (Staphylococcus aureus [32]): 64 µg/mL (≈ 190 µM) | MBC (Staphylococcus aureus [33]): 16 µg/mL (≈ 47.4 µM) | MBC (Staphylococcus aureus [34]): 16 µg/mL (≈ 47.4 µM) | MIC (Staphylococcus aureus [35]): 1 µg/mL (≈ 2.96 µM) | MIC (Staphylococcus aureus [36]): 1 µg/mL (≈ 2.96 µM) | MIC (Staphylococcus aureus [37]): 1 µg/mL (≈ 2.96 µM) | MIC (Staphylococcus aureus [38]): 1 µg/mL (≈ 2.96 µM) | MIC (Staphylococcus aureus [39]): 1 µg/mL (≈ 2.96 µM) | MIC (Staphylococcus aureus [40]): 1 µg/mL (≈ 2.96 µM) | MIC (Staphylococcus aureus [41]): 64 µg/mL (≈ 190 µM) | MIC (Staphylococcus aureus [42]): 1 µg/mL (≈ 2.96 µM) | MIC (Staphylococcus aureus [43]): 1 µg/mL (≈ 2.96 µM) | MIC (Staphylococcus aureus [44]): 1 µg/mL (≈ 2.96 µM) | MIC (Staphylococcus aureus [1]): 1 µg/mL (≈ 2.96 µM)

C/C(=N\NC(=N)N)c1sc(-c2ccc(N3CCC3)cc2)nc1C
MIC (Staphylococcus aureus [1]): > 128 µg/mL

C/C(=N\NC(=N)N)c1sc(-c2ccc(-n3ccnc3)cc2)nc1C
MIC (Staphylococcus aureus [1]): 16 µg/mL (≈ 47.1 µM)

C/C(=N\NC(=N)N)c1sc(-c2ccc(N3CCCCCCC3)cc2)nc1C
MIC (Staphylococcus aureus [1]): 128 µg/mL (≈ 333 µM)
